Test results from ChEMBL document CHEMBL2434893, “Synthesis, DNA binding and anti-leukemic activity of an aminoacyl nucleolipid” (Bioorg Med Chem Lett, 2013).
Active and inactive are the calls of the source. The rule behind the calls is not given here.

Tests used:
HCC 2998 = experiment: Cytotoxicity against human HCC2998 cells assessed as cell growth at 10 uM after 48 hrs by SRB assay relative to control; assay type: functional; settings: HCC 2998, 48 h, read-out: Activity
Outline: (§1)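 NCI Developmental Therapeutics Program 60-cell-line screen at a single dose of 10 μM. Cells incubated with compound for 48 h at 37 °C before viability determination.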

786-0 = experiment: Cytotoxicity against human 786-0 cells assessed as cell growth at 10 uM after 48 hrs by SRB assay relative to control; assay type: functional; settings: 786-0, 48 h, read-out: Activity; outline: as §1
K562 = experiment: Cytotoxicity against human K562 cells assessed as cell growth at 10 uM after 48 hrs by SRB assay relative to control; assay type: functional; settings: K562, 48 h, read-out: Activity; outline: as §1
SNB-75 = experiment: Cytotoxicity against human SNB75 cells assessed as cell growth at 10 uM after 48 hrs by SRB assay relative to control; assay type: functional; settings: SNB-75, 48 h, read-out: Activity
Outline: (§2)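 Single-dose (10 μM) screen run by the NCI Developmental Therapeutics Program on its 60 human cancer cell line panel. Viability was determined after 48 h incubation with the cells at 37 °C.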

U-251 = experiment: Cytotoxicity against human U251 cells assessed as cell growth at 10 uM after 48 hrs by SRB assay relative to control; assay type: functional; settings: U-251, 48 h, read-out: Activity; outline: as §2
BT-549 = experiment: Cytotoxicity against human BT549 cells assessed as cell growth at 10 uM after 48 hrs by SRB assay relative to control; assay type: functional; settings: BT-549, 48 h, read-out: Activity; outline: as §1
MOLT-4 = experiment: Cytotoxicity against human MOLT4 cells assessed as cell growth at 10 uM after 48 hrs by SRB assay relative to control; assay type: functional; settings: MOLT-4, 48 h, read-out: Activity; outline: as §1
PC-3 = experiment: Cytotoxicity against human PC3 cells assessed as cell growth at 10 uM after 48 hrs by SRB assay relative to control; assay type: functional; settings: PC-3, 48 h, read-out: Activity; outline: as §1
UO-31 = experiment: Cytotoxicity against human UO31 cells assessed as cell growth at 10 uM after 48 hrs by SRB assay relative to control; assay type: functional; settings: UO-31, 48 h, read-out: Activity; outline: as §2
MDA-MB-468 = experiment: Cytotoxicity against human MDA-MB-468 cells assessed as cell growth at 10 uM after 48 hrs by SRB assay relative to control; assay type: functional; settings: MDA-MB-468, 48 h, read-out: Activity; outline: as §1
SF-268 = experiment: Cytotoxicity against human SF268 cells assessed as cell growth at 10 uM after 48 hrs by SRB assay relative to control; assay type: functional; settings: SF-268, 48 h, read-out: Activity; outline: as §1
[1] = Binding affinity to GRP78 duplex DNA (unknown origin) assessed as change in melting temperature at 0.2 mM after 36 hrs by thermal denaturation assay
Outline: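 Duplex DNA (1.1 μM) annealed from complementary strands in phosphate buffer (140 mM KCl, 1 mM MgCl₂, 5 mM sodium phosphate, pH 7.2), with ligand 0.2–3.9 mM. Melting followed as % hyperchromicity at 260 nm over 5–90 °C. Tm shift measured against native duplex.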

NCI-H460 = experiment: Cytotoxicity against human NCI-H460 cells assessed as cell growth at 10 uM after 48 hrs by SRB assay relative to control; assay type: functional; settings: NCI-H460, 48 h, read-out: Activity; outline: as §1
M14 = experiment: Cytotoxicity against human M14 cells assessed as cell growth at 10 uM after 48 hrs by SRB assay relative to control; assay type: functional; settings: M14, 48 h, read-out: Activity; outline: as §1
SK-OV-3 = experiment: Cytotoxicity against human SKOV3 cells assessed as cell growth at 10 uM after 48 hrs by SRB assay relative to control; assay type: functional; settings: SK-OV-3, 48 h, read-out: Activity; outline: as §2
OVCAR-8 = experiment: Cytotoxicity against human OVCAR8 cells assessed as cell growth at 10 uM after 48 hrs by SRB assay relative to control; assay type: functional; settings: OVCAR-8, 48 h, read-out: Activity; outline: as §1
SF-539 = experiment: Cytotoxicity against human SF539 cells assessed as cell growth at 10 uM after 48 hrs by SRB assay relative to control; assay type: functional; settings: SF-539, 48 h, read-out: Activity; outline: as §1
Hs-578T = experiment: Cytotoxicity against human Hs578T cells assessed as cell growth at 10 uM after 48 hrs by SRB assay relative to control; assay type: functional; settings: read-out: Activity; outline: as §1
IGROV-1 = experiment: Cytotoxicity against human IGROV1 cells assessed as cell growth at 10 uM after 48 hrs by SRB assay relative to control; assay type: functional; settings: IGROV-1, 48 h, read-out: Activity; outline: as §1
SW-620 = experiment: Cytotoxicity against human SW620 cells assessed as cell growth at 10 uM after 48 hrs by SRB assay relative to control; assay type: functional; settings: SW-620, 48 h, read-out: Activity; outline: as §2
LOX IMVI = experiment: Cytotoxicity against human LOXIMVI cells assessed as cell growth at 10 uM after 48 hrs by SRB assay relative to control; assay type: functional; settings: read-out: Activity; outline: as §1
OVCAR-3 = experiment: Cytotoxicity against human OVCAR3 cells assessed as cell growth at 10 uM after 48 hrs by SRB assay relative to control; assay type: functional; settings: OVCAR-3, 48 h, read-out: Activity; outline: as §1
MDA-MB-231 = experiment: Cytotoxicity against human MDA-MB-231 cells assessed as cell growth at 10 uM after 48 hrs by SRB assay relative to control; assay type: functional; settings: MDA-MB-231, 48 h, read-out: Activity; outline: as §1
[2] = Binding affinity to GRP78 duplex DNA (unknown origin) at 0.2 to 3.9 mM by CD spectrophotometric analysis
Outline: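 CD spectra recorded on duplex DNA (1.1 μM) in phosphate buffer (140 mM KCl, 1 mM MgCl₂, 5 mM sodium phosphate, pH 7.2) titrated with ligand 0–3.9 mM. Samples prepared as for melting. Molar ellipticity followed at the 260–280 nm maximum and the 248 nm minimum.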

Malme-3M = experiment: Cytotoxicity against human MALME-3M cells assessed as cell growth at 10 uM after 48 hrs by SRB assay relative to control; assay type: functional; settings: read-out: Activity; outline: as §1
[3] = Binding affinity to GRP78 duplex DNA (unknown origin) after 36 hrs by gel shift mobility assay
Outline: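 Complementary strands (0.57 μM) annealed in 30% sucrose in TAE buffer (89 mM Tris/acetate, 2.5 mM EDTA, […]), incubated 36 h at 37 °C with ligand at 0, 5, 25, 50, 100 equiv per DNA phosphate (0, 0.2, 0.9, 1.9, 3.9 mM). Run on 24% native PAGE. DNA bands visualized by UV-shadowing at 260 nm. K_D taken from the duplex band ratio with versus without ligand.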

UACC-257 = experiment: Cytotoxicity against human UACC257 cells assessed as cell growth at 10 uM after 48 hrs by SRB assay relative to control; assay type: functional; settings: UACC-257, 48 h, read-out: Activity; outline: as §2
MDA-MB-435 = experiment: Cytotoxicity against human MDA-MB-435 cells assessed as cell growth at 10 uM after 48 hrs by SRB assay relative to control; assay type: functional; settings: MDA-MB-435, 48 h, read-out: Activity; outline: as §1
DU-145 = experiment: Cytotoxicity against human DU145 cells assessed as cell growth at 10 uM after 48 hrs by SRB assay relative to control; assay type: functional; settings: DU-145, 48 h, read-out: Activity; outline: as §1

For `CCCCCCCCCCCCCCCC(=O)O[C@@H]1[C@H](OC(=O)CCCCCCCCCCCCCCC)[C@@H](C(=O)N[C@@H](CCCCN)C(=O)OC)O[C@H]1n1cnc2c(=O)[nH]c(NC(=O)C(C)C)nc21.Cl`, the growth at 10 µM (HCC 2998) was 101%, the growth at 10 µM (786-0) was 98.1% and the growth at 10 µM (K562) was 82.9%. For the same molecule, the growth at 10 µM (SNB-75) was 94.1%, the growth at 10 µM (U-251) was 90.2% and the growth at 10 µM (BT-549) was 105%. For the same molecule, the growth at 10 µM (MOLT-4) was 93.4%, the growth at 10 µM (PC-3) was 103% and the growth at 10 µM (UO-31) was 87.1%. It also gave a growth at 10 µM (MDA-MB-468) of 83.1%, a growth at 10 µM (SF-268) of 97.1% and a ΔTm [1] of 4 °C. It also gave a growth at 10 µM (NCI-H460) of 101%, a growth at 10 µM (M14) of 93.7% and a growth at 10 µM (SK-OV-3) of 99.4%. For the same molecule, the growth at 10 µM (OVCAR-8) was 87%, the growth at 10 µM (SF-539) was 103% and the growth at 10 µM (Hs-578T) was 107%. It also gave a growth at 10 µM (IGROV-1) of 91.8%, a growth at 10 µM (SW-620) of 104% and a growth at 10 µM (LOX IMVI) of 93.5%. The growth at 10 µM (OVCAR-3) was 105%, the growth at 10 µM (MDA-MB-231) was 118% and the Activity [2] was “Active”. For the same molecule, the growth at 10 µM (Malme-3M) was 98.5%, the Kd [3] was 700 µM and the growth at 10 µM (UACC-257) was 90.1%. It also gave a growth at 10 µM (MDA-MB-435) of 99.7% and a growth at 10 µM (DU-145) of 107%.
